Results reported in ChEMBL document CHEMBL4725355, “Design, Synthesis, and Preclinical Evaluation of 3-Methyl-6-(5-thiophenyl)-1,3-dihydro-imidazo[4,5-b]pyridin-2-ones as Selective GluN2B Negative Allosteric Modulators for the Treatment of Mood Disorders” (J Med Chem, 2020).

Experiments:
[1] = Oral bioavailability in dog at 0.5 mg/kg by LC-MS/MS analysis; type: ADME, organism-based, Canis lupus familiaris; settings: in vivo
[2] = Ratio of Cmax in Sprague-Dawley rat at 500 mg/kg/day, po administered as nanosuspension measured for 14 days to EC70 for ex vivo receptor occupancy at GluN2B in po dosed Sprague-Dawley rat assessed as 3-[3H] 1-(azetidin-1-yl)-2-[6-(4-fluoro-3-methyl-phenyl)pyrrolo[3,2-b]pyridin-1-yl]-ethanone labelling; type: ADME, organism-based; settings: 336 h
[3] = Tmax in mouse at 2.5 mg/kg, po by LC-MS/MS analysis; type: ADME, organism-based; settings: in vivo
[4] = Tmax in Sprague-Dawley rat at 250 mg/kg, po administered via gavage after 24 hrs using nanosuspension formulation by LC-MS/MS analysis; type: ADME, organism-based; settings: in vivo
Method in brief: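 Single oral gavage of a nanosuspension (API:polymer 4:1), diluted with vehicle on the dosing day, at 100, 250 or 500 mg/kg to male Sprague Dawley rats, 3 per dose. Plasma was sampled from 0.5 to 24 h.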

[5] = Oral bioavailability in Sprague-Dawley rat at 2.5 mg/kg by LC-MS/MS analysis; type: ADME, organism-based; settings: in vivo
[6] = AUC (infinity) in mouse at 2.5 mg/kg, po by LC-MS/MS analysis; type: ADME, organism-based; design: route oral, time infinity, dose 2.5 mg/kg; settings: in vivo
[7] = AUC (0 to 24 hrs) in Sprague-Dawley rat at 500 mg/kg/day, po administered as nanosuspension measured for 14 days measured post last dose by LC-MS/MS analysis; type: ADME, organism-based; design: route oral, dose 500 mg/kg/day, time 14 day; settings: in vivo
Method in brief: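 Repeated daily oral dosing of the nanosuspension to rats for 14 days, up to 500 mg/kg/day.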

[8] = Negative allosteric modulation of human GluN1a/GluN2B receptor expressed in CHO cells assessed as inhibition of glutamate and glycine-induced calcium flux preincubated for 5 mins followed by glutamate and glycine addition and measured after 5 mins by calcium 5 dye based FLIPR assay; type: cell-based
Method in brief: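 Tet-On CHO T-Rex cells expressing hGluN1a with GluN2A, 2B, 2C or 2D, plated at 20,000 cells/well and induced 24 h before the assay in the presence of ketamine. Cells loaded 1 h at room temperature with Calcium 5 dye, pH 7.4 HEPES buffer. Compound added 5 min, then glutamate (~EC80) plus 10 µM glycine for 5 min; FLIPR fluorescence normalized to control wells. Three independent runs in duplicate (two for some).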

[9] = Tmax in Sprague-Dawley rat at 0.5 mg/kg, iv or 2.5 mg/kg, po using 1:1 PEG-400/water formulation by LC-MS/MS analysis; type: ADME, organism-based; settings: in vivo
Method in brief: (§1)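 Rat PK at 0.5 mg/kg i.v. and 2.5 mg/kg p.o., vehicle 1:1 PEG400/water. n=3, values given as mean ± SD.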

[10] = Half life in mouse at 2.5 mg/kg, po by LC-MS/MS analysis; type: ADME, organism-based; settings: in vivo
[11] = Clearance in mouse at 0.5 mg/kg, iv by LC-MS/MS analysis; type: ADME, organism-based; settings: in vivo
[12] = Half life in dog at 0.1 mg/kg, iv by LC-MS/MS analysis; type: ADME, organism-based, Canis lupus familiaris; settings: in vivo
[13] = AUC (0 to 24 hrs) in Sprague-Dawley rat at 500 mg/kg, po administered via gavage after 24 hrs using HPMC formulation by LC-MS/MS analysis; type: ADME, organism-based; design: route oral, dose 500 mg/kg, time <=24; settings: in vivo
Method in brief: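 Single oral gavage dose to male Sprague Dawley rats, 3 per dose level. Vehicles were a standard suspension in 5% HPMC (125, 250, 500 or 1000 mg/kg) or a nanosuspension (API:polymer 4:1), with stock diluted in vehicle on the day of dosing (100, 250 or 500 mg/kg). Blood was sampled at time points from 0.5 to 24 h.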

[14] = Drug level in Sprague-Dawley rat brain cortex at 0.03 mg/kg, iv after 5 to 120 mins by LC-MS/MS analysis; type: ADME, organism-based; settings: in vivo, time 5-120 min
Method in brief: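 Single i.v. dose of 0.03 mg/kg in 50% (w/v) PEG/water, pH 7.4; rats n=3 per group, killed at 5, 10, 30, 60 and 120 min. Cerebellum, cortex, striatum and hippocampus dissected, weighed and homogenized; drug quantified by LC-MS/MS and normalized to tissue weight. P<0.05 taken as significant versus cerebellum.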

[15] = Volume of distribution at steady state in Sprague-Dawley rat at 0.5 mg/kg, iv or 2.5 mg/kg, po using 1:1 PEG-400/water formulation by LC-MS/MS analysis; type: ADME, organism-based; settings: in vivo; method in brief: as §1
[16] = Displacement of 3-[3H] 1-(azetidin-1-yl)-2-[6-(4-fluoro-3-methyl-phenyl)pyrrolo[3,2-b]pyridin-1-yl]ethanone from GluN1a/GluN2B receptor in […] measured after 2 hrs by liquid scintillation counting method; type: tissue-based, Cortex
[17] = target: Cytochrome P450 3A4 (Homo sapiens, UniProt P08684); experiment: Time-dependent inhibition of CYP3A4 in human liver microsomes at 10 uM using nifedipine as substrate by LC-MS/MS analysis; type: ADME
Method in brief: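 CYP3A4 time-dependent inhibition in human liver microsomes. The compound (0.4 to 10 μM) was tested with and without 30 min preincubation. IC50 was taken from percent activity remaining versus vehicle, averaged over two independent experiments. A >2-fold IC50 shift after preincubation was the threshold for time-dependent inhibition.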

[18] = Clearance in monkey at 0.1 mg/kg, iv by LC-MS/MS analysis; type: ADME, organism-based, Macaca mulatta; settings: rhesus monkey, in vivo
[19] = tested on: Rattus norvegicus; experiment: Ex vivo receptor occupancy at GluN2B in po dosed Sprague-Dawley rat assessed as total plasma concentration causing 70% 3-[3H] 1-(azetidin-1-yl)-2-[6-(4-fluoro-3-methyl-phenyl)pyrrolo[3,2-b]pyridin-1-yl]-ethanone labelling measured after 60 mins by autoradiography; type: functional, organism-based
Method in brief: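 Oral dosing in rat at 8 dose levels, vehicle 20% HP-β-CD, 3 animals per group. Hippocampal GluN2B occupancy was measured ex vivo by autoradiography at 60 min post dose with the [3H] pyrrolopyridine tracer on brain slices. Labelling was expressed as percent of naïve control rats. EC70 was taken as the total (bound + unbound) plasma concentration giving 70% occupancy, with a 95% confidence interval.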

[20] = Toxicity in Sprague-Dawley rat up to 500 mg/kg/day, po administered as nanosuspension measured for 14 days; type: organism-based; settings: in vivo, 336 h, time 14 day
Method in brief: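 Repeated daily oral dosing of a nanosuspension to rats for 14 days, with 500 mg/kg/day as the high dose. Clinical observations were recorded, and animals were moved to individual caging on Day 6.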

[21] = Efflux ratio of apparent permeability across basolateral to apical side over apical to basolateral side in MDCK-MDR1 cells at 5 uM measured after 60 mins by LC-MS/MS analysis; type: ADME, cell-based, Canis lupus familiaris; settings: dog
Method in brief: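 MDCK-MDR1 cells, passages 6-30, seeded at 3.4×10^5 cells/cm² and cultured 3 days. Test compound at 5 µM final (1% DMSO) in HBSS, pH 7.4, applied to the donor side. A→B and B→A runs at 37 °C for 60 min, in duplicate, quantified by LC/MS/MS. Efflux ratio taken as B-A/A-B; monolayer integrity checked by lucifer yellow.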

[22] = Solubility of compound in 30% sulfobutylether-beta-cyclodextrin; type: physicochemical
Method in brief: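 Solubility of the compound assessed in dosing excipients, including 30% SBE-β-CD, 50% PEG-400 and 20% HP-β-CD. The aim was a solution usable for rat dosing; the 20% HP-β-CD formulation was checked for a 0.1 mg/mL solution to support a 0.5 mg/kg dose.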

Cytochrome P450 3A4, sequence (P08684 whole entry): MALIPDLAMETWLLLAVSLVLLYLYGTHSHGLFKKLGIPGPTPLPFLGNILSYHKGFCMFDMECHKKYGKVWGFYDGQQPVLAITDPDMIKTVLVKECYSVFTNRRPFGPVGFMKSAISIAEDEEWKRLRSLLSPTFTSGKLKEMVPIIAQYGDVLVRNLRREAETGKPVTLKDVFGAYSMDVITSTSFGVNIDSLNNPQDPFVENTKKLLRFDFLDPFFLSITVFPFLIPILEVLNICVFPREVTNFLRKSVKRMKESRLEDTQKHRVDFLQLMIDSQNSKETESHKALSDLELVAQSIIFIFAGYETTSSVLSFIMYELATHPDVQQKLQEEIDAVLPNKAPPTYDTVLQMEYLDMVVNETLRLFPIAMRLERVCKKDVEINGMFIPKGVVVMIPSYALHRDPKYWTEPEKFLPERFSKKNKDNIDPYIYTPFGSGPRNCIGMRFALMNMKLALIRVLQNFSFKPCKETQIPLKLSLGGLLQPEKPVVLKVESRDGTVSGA

Work on Cn1c(=O)n(CC(=O)N2CCC2)c2cc(-c3ccc(C(F)(F)F)s3)cnc21 yielded a bioavailability [1] of 43%, a Ratio [2] of 31 and a Tmax [3] of 0.3 h. For the same compound, the Tmax [4] was 2.7 h, the bioavailability [5] was 132% and the AUC(0-inf) [6] was 539 ng·h/mL. It also gave an AUC at 336 h [7] of 222000 ng·h/mL, an IC50 [8] of 31 nM and a Tmax [9] of 1.3 h. It also gave a half-life [10] of 2.4 h, a clearance [11] of 54 mL/min/kg and a half-life [12] of 0.8 h. For the same compound, the AUC(0-t) [13] was 22500 ng·h/mL, the Drug uptake [14] was “Active” and the Vdss [15] was 1.9 L/kg. The Ki [16] was 15 nM, the TDI [17] was “Not Active” and the clearance [18] was 9 mL/min/kg. For the same compound, the Cp [19] was 716 ng/mL, the Activity [20] was “Non-Toxic” and the efflux ratio at 1 h, 5 µM [21] was 2.1. It also gave a solubility [22] of less than 1000 µg/mL.
